Experiment [1] concerns Staphylococcus aureus. The experiment in a line: Antibacterial activity against methicillin-sensitive […] Staphylococcus aureus ATCC 29213 after 20 hrs by broth microdilution method. The experiment is classed as functional. The following applies: ATCC 29213, 20 h. Summed up: (§1)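 NCCLS broth microdilution in cation-adjusted Mueller–Hinton broth. Serial 2-fold compound dilutions were inoculated with 5 × 10⁴ CFU per 0.1 mL and incubated at 35 °C for 20 h before scoring the MIC.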

The subject of a further experiment is Bacillus subtilis. Description: Antibacterial activity against Bacillus subtilis at 64 ug/ml. The experiment is classed as functional, organism-based.
For experiment [2], the system named is Enterococcus faecalis. Description: Antibacterial activity against vancomycin-resistant Enterococcus faecalis SR7914 after 20 hrs by broth microdilution method. Format: functional. The following applies: SR7914, 20 h. Summed up:
as §1

In experiment [3] the test system is Enterococcus faecium. Description: Antibacterial activity against Enterococcus faecium ATCC 19434 after 20 hrs by broth microdilution method. The experiment is classed as functional. Conditions: ATCC 19434, 20 h. The procedure, abridged: as §1
Experiment [4] deals with Staphylococcus aureus. The experiment in a line: Antibacterial activity against methicillin-resistant Staphylococcus aureus isolate SR3637 after 20 hrs by broth microdilution method. The experiment is classed as functional. Conditions: isolate SR3637, 20 h. Summed up:
as §1
Background: Dilution methods test growth across graded concentrations, often in twofold steps.

The subject of experiment [5] is Enterococcus faecalis. Description: Antibacterial activity against Enterococcus faecalis ATCC 29212 after 20 hrs by broth microdilution method. Format: functional. The following applies: ATCC 29212, 20 h. Summed up: as §1
The subject of experiment [6] is Enterococcus faecium. The experiment in a line: Antibacterial activity against vancomycin-resistant Enterococcus faecium SR7917 after 20 hrs by broth microdilution method. Format: functional. Conditions: SR7917, 20 h. Summed up: as §1
The next experiment deals with HepG2. The experiment in a line: Cytotoxicity against human HepG2 cells after 48 hrs by WST-8 assay. The following applies: HepG2, 48 h. Format: cell-based. Summed up: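 HepG2 cells in DMEM with 10% FBS were seeded at 1 × 10⁴ cells/well and treated 24 h later with varying concentrations for 48 h. WST-8 reagent was then added for 1.5 h at 37 °C, and absorbance read at 450 nm. Percentage growth inhibition was calculated against untreated cells, and IC50 was derived. Tunicamycin served as positive control.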
For orientation: Formazan colour is commonly taken as a measure of viable cells.

The target of experiment [7] is T1, Undecaprenyl-phosphate alpha-N-acetylglucosaminyl 1-phosphate transferase (Thermotoga maritima (strain ATCC 43589 / MSB8 / DSM 3109 / JCM 10099), UniProt Q9X1N5).
T1 sequence (Q9X1N5 whole entry): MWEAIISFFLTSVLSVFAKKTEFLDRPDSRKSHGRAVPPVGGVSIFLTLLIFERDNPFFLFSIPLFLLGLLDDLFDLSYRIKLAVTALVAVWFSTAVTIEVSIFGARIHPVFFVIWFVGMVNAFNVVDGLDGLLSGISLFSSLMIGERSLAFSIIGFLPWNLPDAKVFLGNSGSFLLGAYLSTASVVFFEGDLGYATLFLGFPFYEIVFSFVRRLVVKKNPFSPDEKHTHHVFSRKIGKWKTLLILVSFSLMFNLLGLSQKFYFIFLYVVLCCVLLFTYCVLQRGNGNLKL
The experiment in a line: Inhibition of Thermotoga maritima WecA using radiolabeled UDP-[14C]GlcNAc as substrate after 30 mins. The procedure, abridged:
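Purified Thermotoga maritima WecA was assayed at pH 8 (100 mM Tris-HCl, 10 mM MgCl₂, 1.1 mM C₅₅-P, 0.16 mM UDP-[¹⁴C]GlcNAc, 92.7 mM Triton X-100), final concentrations. The reaction was started by enzyme, run 30 min at 65 °C and stopped at 100 °C for 1 min. C₅₅-PP-GlcNAc was separated by TLC and scanned. IC50 was relative to a no-inhibitor control, mean of triplicates.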

Experiment [8] has as its target T2, Phospho-N-acetylmuramoyl-pentapeptide-transferase (Bacillus subtilis (strain 168), UniProt Q03521).
T2 sequence (Q03521 whole entry): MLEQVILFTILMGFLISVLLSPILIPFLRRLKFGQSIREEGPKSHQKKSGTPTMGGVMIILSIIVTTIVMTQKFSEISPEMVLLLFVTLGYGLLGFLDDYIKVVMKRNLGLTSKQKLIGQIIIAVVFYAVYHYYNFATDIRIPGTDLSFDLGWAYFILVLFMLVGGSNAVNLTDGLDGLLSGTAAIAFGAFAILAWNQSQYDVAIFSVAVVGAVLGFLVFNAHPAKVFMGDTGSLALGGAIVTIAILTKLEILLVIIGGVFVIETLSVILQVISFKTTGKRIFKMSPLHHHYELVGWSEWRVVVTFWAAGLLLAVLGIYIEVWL
The experiment in a line: Competitive inhibition of Bacillus subtilis MraY using UDP-MurNAc-pentapeptide as substrate after 30 mins by Lineweaver-Burk plot. The procedure, abridged: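 B. subtilis MraY was assayed at pH 7.5 (100 mM Tris-HCl, 40 mM MgCl₂, 250 mM NaCl, 8.4 mM N-lauroylsarcosine), started by enzyme and run 30 min at 37 °C. Initial rates were taken at 0.25–1.5 mM UDP-MurNAc-[¹⁴C]pentapeptide, fixed 1 mM C₅₅-P, and several inhibitor levels. Lipid I was separated by TLC and scanned. Ki came from Lineweaver–Burk plots assuming a ping-pong Bi Bi mechanism.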

For experiment [9], the target named is T2, Phospho-N-acetylmuramoyl-pentapeptide-transferase. Description: Noncompetitive inhibition of Bacillus subtilis MraY using […] as substrate after 30 mins by Lineweaver-Burk plot.

Converted amounts (≈) assume the structure as drawn. The source made the active and inactive calls. No cut-off for these calls is given here.

In general, MIC refers to the lowest concentration that inhibits growth of the organism. Lower therefore signals greater potency. As for `CC(C)C[C@@H](NC(=O)[C@@H](NC(=O)N[C@H](C(=O)O)C(C)C)[C@@H]1CCNC(=N)N1)C(=O)NCCCN[C@H](C(=O)O)[C@H](O[C@@H]1O[C@H](CN)[C@@H](O)[C@H]1O)[C@H]1O[C@@H](n2ccc(=O)[nH]c2=O)[C@H](O)[C@@H]1O`, the MIC against Staphylococcus aureus [1], against Enterococcus faecalis [2], in the experiment on Enterococcus faecium [3], with Staphylococcus aureus [4], in the experiment with Enterococcus faecalis [5] and against Enterococcus faecium [6] was over 64 µg/mL in each case. Besides, the result in the experiment with Bacillus subtilis was inactive.

In the case of `CC(C)C[C@H](NC(=O)[C@@H](NC(=O)N[C@H](C(=O)O)C(C)C)[C@@H]1CCNC(=N)N1)C(=O)NCCCN[C@H](C(=O)O)[C@H](O[C@@H]1O[C@H](CN)[C@@H](O)[C@H]1O)[C@H]1O[C@@H](n2ccc(=O)[nH]c2=O)[C@H](O)[C@@H]1O` [MURAMYCIN D2], the MIC in the experiment with Staphylococcus aureus [1], against Enterococcus faecalis [2], against Enterococcus faecium [3], in the experiment on Staphylococcus aureus [4], against Enterococcus faecalis [5] and with Enterococcus faecium [6] was over 64 µg/mL in each case. Also, the result with Bacillus subtilis was inactive.

One may read the IC50 as the point on the concentration scale where inhibition reaches its midpoint. Broadly, the Ki is the equilibrium dissociation constant of an inhibitor or competing ligand from its target. High values mean lower affinity, low ones higher affinity. As for `CCCCCCCCCCCCCCC[C@@H](NC(=O)[C@@H](NC(=O)N[C@H](C(=O)O)C(C)C)[C@@H]1CCNC(=N)N1)C(=O)NCCCN[C@H](C(=O)O)[C@H](O[C@@H]1O[C@H](CN)[C@@H](O)[C@H]1O)[C@H]1O[C@@H](n2ccc(=O)[nH]c2=O)[C@H](O)[C@@H]1O`, the IC50 is over 100 µg/mL in the experiment with HepG2 and 1340 µM in experiment [7]. The MIC in the experiment on Staphylococcus aureus [1] was found to be 2 µg/mL (≈ 1.87 µM); against Enterococcus faecalis [2], 4 µg/mL (≈ 3.74 µM); with Enterococcus faecium [3], 0.5 µg/mL (≈ 0.467 µM); in the experiment with Staphylococcus aureus [4] it was 4 µg/mL (≈ 3.74 µM); in the experiment with Enterococcus faecalis [5], 2 µg/mL (≈ 1.87 µM); in the experiment on Enterococcus faecium [6] it was 0.25 µg/mL (≈ 0.234 µM). Besides, the Ki in [8] and in [9] was 0.698 µM throughout.

`CCCCCCOc1ccc(-c2ccc([C@H](NC(=O)[C@@H](NC(=O)N[C@H](C(=O)O)C(C)C)[C@@H]3CCNC(=N)N3)C(=O)NCCCN[C@H](C(=O)O)[C@H](O[C@@H]3O[C@H](CN)[C@@H](O)[C@H]3O)[C@H]3O[C@@H](n4ccc(=O)[nH]c4=O)[C@H](O)[C@@H]3O)cc2)cc1`: the concentration for half-maximal inhibition (IC50) in the experiment on HepG2 was over 100 µg/mL. The MIC was 4 µg/mL (≈ 3.6 µM) in the experiment with Staphylococcus aureus [1]; 8 µg/mL (≈ 7.19 µM) in the experiment on Enterococcus faecalis [2]; 4 µg/mL (≈ 3.6 µM) with Enterococcus faecium [3]; 8 µg/mL (≈ 7.19 µM) with Staphylococcus aureus [4]; 8 µg/mL (≈ 7.19 µM) in the experiment on Enterococcus faecalis [5]; 4 µg/mL (≈ 3.6 µM) with Enterococcus faecium [6].

The record behind these values is ChEMBL document CHEMBL1933006, “Mechanistic analysis of muraymycin analogues: a guide to the design of MraY inhibitors” (J Med Chem, 2011).
